HMGR II inh – E. faecalis class II HMG-CoA reductase inhibition; purified E. faecalis HMGR, NADPH absorbance 340 nm kinetic; inhibition, % at 10 µM; actives 0.41% (n = 190,000); AID 1066;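 active = inhibition above a set limit, the median over all tested compounds plus 3 SD, cut at about 9.5% in these data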;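 note: enzyme runs in reverse so mevalonate oxidation gives rising NADPH absorbance; 0% = complete reaction with DMSO and 100% = background rate lacking mevalonate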
MT stabilize HCS – stabilizes microtubules in HeLa cells. HeLa tubulin immunostaining HCS, 24 h; share of cells brighter than vehicle mean+2SD. % tubulin-high responders, % at 10 µM. actives 0.83% (n = 200,000);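 active = plate Z-score above 3 for both tubulin-high and condensed-nucleus cell shares, with cell loss under 80%, at 10 µM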;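 note: anti alpha tubulin signal scored within the nucleus-defined area of each cell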
PGE2 EP2 inh – inhibitors of human EP2 prostaglandin E2 receptor; P43116; C6 glioma cells expressing human EP2, cAMP TR-FRET; cells stimulated with saturating PGE2; inhibition, % at 25 µM; actives 0.52% (n = 260,000); AID 1422;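 active = percent inhibition above 40 after rounding to a whole number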;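 note: rat C6 glioma host cells with rolipram phosphodiesterase inhibitor present; the protocol text gives 20 µM as final concentration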
Target sequence (P43116 whole entry, looked up): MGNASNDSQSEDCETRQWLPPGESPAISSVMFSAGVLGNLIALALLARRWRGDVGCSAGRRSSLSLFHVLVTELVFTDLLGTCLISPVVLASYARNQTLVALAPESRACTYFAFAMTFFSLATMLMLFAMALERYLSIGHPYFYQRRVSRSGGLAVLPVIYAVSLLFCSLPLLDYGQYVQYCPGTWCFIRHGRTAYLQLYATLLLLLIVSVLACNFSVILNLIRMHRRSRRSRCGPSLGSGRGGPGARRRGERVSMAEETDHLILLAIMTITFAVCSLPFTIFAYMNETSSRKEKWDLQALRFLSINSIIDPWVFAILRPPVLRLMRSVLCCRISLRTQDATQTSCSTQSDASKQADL
Tb hexokinase – blocks Trypanosoma brucei hexokinase 1 activity; recombinant TbHK1, G6PDH-coupled NADH A340; inhibition, % at 10 µM; actives 0.11% (n = 220,000); AID 1430;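 active = inhibition of 50% or more in the single-dose primary screen; inactive = inhibition below 50%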
EP2 mod – modulators of human EP2 prostaglandin E2 receptor; P43116; EP2-expressing cells, cAMP HTRF FRET, PGE2 co-stimulation; induction, % at 25 µM; AID 940; actives 0.83% (n = 260,000);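 active = compounds whose cAMP rise, as percent of the full-agonist control response, exceeds 60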;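 note: rat C6 glioma line stably carrying human EP2 under a CMV promoter; the protocol text gives 20 µM as final concentration; 100% = response of wells given 1 µM PGE2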
bCat nuc transl – alters nuclear translocation of beta-catenin in HeLa cells; immunofluorescence imaging; nuclear translocation activity, % at 5 µM; actives 0.3% (n = 190,000);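 active = nuclear translocation activity above 50% at 5 µM, with a well cell count of 50 or more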;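 note: per-cell ratio of nuclear to cytoplasmic median beta-catenin stain intensity; plate controls were DMSO negative control for no effect and GSK-3 inhibitor IX positive control for full effect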
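test system = HeLa cells, endogenous beta-catenin | dosing = single 5 µM dose plus 0.02–20 µM confirmation series | times = compound treatment 24 h, 37°C, 5% CO2 | technique = beta-catenin immunofluorescence imaging with DAPI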
An asterisk follows results filed as active; ! = a repeat was not active. Only some compounds are listed: those with a hit (about 2.4% of all), similar ones and a draw of the others.

Screening Clc1ccc(C2=NN(c3ccccc3)C(c3ccco3)C2)cc1 (stereo not given) returned PGE2 EP2 inh 10.9, Tb hexokinase -13.0, EP2 mod 24.6 and bCat nuc transl 0.5.
`COc1ccc(/C=N/NC(=O)CCSc2nc3ccccc3s2)cc1OC` gave HMGR II inh 0.5, MT stabilize HCS 2.0, PGE2 EP2 inh 22.2, Tb hexokinase -13.3, EP2 mod -89.9 and bCat nuc transl 2.1.
CN(C)CCCc1c2ccccc2nc2ccc(Cl)cc12 was read as PGE2 EP2 inh 57.5* and EP2 mod 2.3.
Screening Cc1cccc(CN2CCc3c(nc(N4CCCC(C)C4)[nH]c3=O)C2)n1 (stereo not given) returned EP2 mod -17.5.
For COc1ccc(CCn2nnnc2C(C(C)C)N2CCN(c3ccccc3)CC2)cc1OC (stereo not given) the results were PGE2 EP2 inh 19.7 and EP2 mod 18.1.
`CC(=O)N1CCCc2cc(C(O)CN3CCN(c4ccc(F)cc4F)CC3)ccc21` (stereo not given) gave PGE2 EP2 inh 7.6 and EP2 mod -17.4.
`Cc1nc2scc(-c3cccs3)c2c(=O)[nH]1` gave HMGR II inh -1.2, MT stabilize HCS 3.2, PGE2 EP2 inh 9.0, Tb hexokinase 0.5, EP2 mod -2.4 and bCat nuc transl -0.4.
Screening COc1ccc(NC(=S)NCCc2c[nH]c3ccc(OC)cc23)c(OC)c1 returned HMGR II inh -2.2, MT stabilize HCS 3.1, PGE2 EP2 inh 5.9, Tb hexokinase -0.8, EP2 mod -81.4 and bCat nuc transl -0.3.
COc1ccc(C(=O)N(Cc2ccccc2)Cc2cc3cc4c(cc3[nH]c2=O)OCCO4)cc1 was read as HMGR II inh -5.4, MT stabilize HCS 36.3*, PGE2 EP2 inh 12.9, Tb hexokinase -5.3, EP2 mod -16.7 and bCat nuc transl -2.2.
For Cc1ccc(O)c(-c2cc(-c3cccc(Br)c3)n[nH]2)c1 the results were HMGR II inh -5.9, MT stabilize HCS 17.7*, PGE2 EP2 inh 5.6, Tb hexokinase -0.4, EP2 mod -69.1 and bCat nuc transl 0.5.
For CC1CCc2c(sc3nc(C4CC4)nc(SCC(=O)N4CCN(C(=O)c5ccco5)CC4)c23)C1 (stereo not given) the results were PGE2 EP2 inh 8.3 and EP2 mod -18.9.
Screening Cc1ccc(N(CCc2ccccn2)N=O)cc1 returned PGE2 EP2 inh 17.6 and EP2 mod -27.6.
`Cc1cc(C(F)(F)F)nn1CC(=O)NNC(=S)Nc1ccc(F)cc1` gave HMGR II inh 1.7, MT stabilize HCS 1.3, PGE2 EP2 inh 6.3, Tb hexokinase 1.0 and EP2 mod -5.7.
COc1ccc2cc(CN(Cc3ccccc3)C(c3nnnn3Cc3ccco3)C(C)C)c(=O)[nH]c2c1 (stereo not given) was read as PGE2 EP2 inh 8.0 and EP2 mod 10.4.
For Cc1cc(-c2ccccc2)n2ncc(-c3ccccc3)c2n1 the results were HMGR II inh -6.4, MT stabilize HCS 0.9, PGE2 EP2 inh 18.1, Tb hexokinase 17.7, EP2 mod 62.5* and bCat nuc transl 1.9.
For O=c1ccc2[n+]([O-])c3ccc(O)cc3oc-2c1 the results were PGE2 EP2 inh 82.7*, Tb hexokinase 7.8 and EP2 mod -253.3.
For CCc1ncc(CN(Cc2ccc(OC)cc2OC)CC2CCCO2)cn1 (stereo not given) the results were PGE2 EP2 inh 8.2 and EP2 mod 12.8.
`Cc1[nH]nc2c1C(c1ccsc1)C1=C(CC(C)(C)CC1=O)N2` (stereo not given) gave HMGR II inh 14.8*, MT stabilize HCS 3.4, PGE2 EP2 inh 7.4, Tb hexokinase -30.0, EP2 mod 30.5 and bCat nuc transl 2.1.
Screening COc1ccc2cc(C#N)c(SCC(=O)N3CC(=O)Nc4ccccc43)nc2c1 returned PGE2 EP2 inh 30.9, Tb hexokinase -3.8, EP2 mod 73.0*! and bCat nuc transl 2.1.
For S=c1[nH]c(-c2ccccc2)cn1/N=C/c1ccccc1Br the results were HMGR II inh -3.3, MT stabilize HCS 4.0, PGE2 EP2 inh 7.3, Tb hexokinase -4.6, EP2 mod -24.2 and bCat nuc transl -3.0.
Screening COC(=O)CSc1nc2cc(OC)ccc2cc1C#N returned HMGR II inh 0.9, MT stabilize HCS 2.0, PGE2 EP2 inh 8.2, Tb hexokinase -3.5, EP2 mod 17.6 and bCat nuc transl -1.5.
`CC1=NOC(=O)/C1=C\c1ccc(-c2ccc(Br)cc2C(=O)O)o1` gave HMGR II inh -0.1, MT stabilize HCS 3.6, PGE2 EP2 inh 5.6, Tb hexokinase 3.7, EP2 mod 7.1 and bCat nuc transl -0.8.
CC(C)(C)n1nnnc1C(c1cccc(C#N)c1)N1CCCc2ccccc21 (stereo not given) was read as HMGR II inh -2.5, MT stabilize HCS 5.9, PGE2 EP2 inh 103.2*!, Tb hexokinase 43.2, EP2 mod 31.4 and bCat nuc transl -9.0.
`CCCCOc1ccccc1C1CC(=O)NC2=C1C(=O)CCC2` (stereo not given) gave HMGR II inh -6.9, MT stabilize HCS 48.4*, Tb hexokinase 0.0, EP2 mod 15.7 and bCat nuc transl 109.0*.
CCN(CC)c1nc(C#N)cc(-c2ccc(OC)cc2)n1 was read as HMGR II inh -4.6, MT stabilize HCS 63.2*, PGE2 EP2 inh -1.7, Tb hexokinase -0.3, EP2 mod 27.9 and bCat nuc transl -5.5.
For CCOc1cccc(C2C(C(=O)c3ccc(C)o3)=C(O)C(=O)N2Cc2cccnc2)c1 (stereo not given) the results were PGE2 EP2 inh 19.5 and EP2 mod 46.7.
Screening COc1ccc2[nH]c(=O)c(CN(C(=S)NC(C)c3ccccc3)C3CCCC3)cc2c1 (stereo not given) returned PGE2 EP2 inh 44.8* and EP2 mod 5.4.
For C=CCNC(=S)N(Cc1ccccc1)Cc1ccc(F)cc1 the results were HMGR II inh -0.8, MT stabilize HCS 5.9, PGE2 EP2 inh 7.4, Tb hexokinase 0.3, EP2 mod 49.3 and bCat nuc transl 0.6.
`O=C(O[C@@H]1Cc2c(O)cc(O)cc2O[C@@H]1c1cc(O)c(O)c(O)c1)c1cc(O)c(O)c(O)c1` gave HMGR II inh 14.2*, PGE2 EP2 inh 11.9, EP2 mod 27.8 and bCat nuc transl 0.2.
Cc1ccc2oc(=O)n(CCCOc3ccccc3C)c2c1 was read as HMGR II inh -9.2, MT stabilize HCS 2.5, PGE2 EP2 inh 16.8, Tb hexokinase -1.3, EP2 mod 31.8 and bCat nuc transl -0.2.
Screening Cc1cc(-c2sccc2Br)nc(-n2cccc2)n1 returned HMGR II inh 3.4, MT stabilize HCS 3.1, PGE2 EP2 inh 15.5, Tb hexokinase -2.0, EP2 mod 64.6* and bCat nuc transl -4.1.
CCC(C)(C)n1nnnc1C(c1cccc(C#N)c1)N1CCN(C(=O)c2ccco2)CC1 (stereo not given) was read as PGE2 EP2 inh 8.8 and EP2 mod -0.1.
COc1cccc(C(=O)N(Cc2ccccc2)Cc2cc3cc4c(cc3[nH]c2=O)OCCO4)c1 was read as HMGR II inh -3.6, MT stabilize HCS 1.8, PGE2 EP2 inh 6.3, Tb hexokinase -2.5, EP2 mod 4.1 and bCat nuc transl -1.5.

Bioassay records as filed in PubChem BioAssay.
